Test results reported in ChEMBL document CHEMBL1143506, “Antimalarial activity of 2,4,6-trisubstituted pyrimidines” (Bioorg Med Chem Lett, 2005).
≈ marks a conversion by molar mass, not a printed value.

System: Plasmodium falciparum
Experiment: Minimum inhibitory concentration against schizont maturation of Plasmodium falciparum NF54 ring stage after 40 h
Type: functional
In short: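 P. falciparum NF-54 culture kept in RPMI-1640 with 25 mM HEPES, 1% D-glucose, 0.23% sodium bicarbonate, 10% heat-inactivated human serum. Sorbitol-synchronized rings (~1% parasitaemia, 3% hematocrit). Compounds at 0.25–50 µg/mL in duplicate wells, 37 °C, candle jar, 36–40 h. Giemsa smears scored microscopically; MIC is the lowest concentration blocking full maturation to schizonts. Pyrimethamine served as reference.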

Compound	MIC [µg/mL]
COc1ccc(-c2cc(-c3ccncc3)nc(N3CCOCC3)n2)cc1	2 (≈ 5.74 µM)
COc1cccc(-c2cc(-c3ccncc3)nc(N3CCOCC3)n2)c1	2 (≈ 5.74 µM)
COc1cc(-c2cc(-c3ccncc3)nc(N3CCOCC3)n2)cc(OC)c1OC	10 (≈ 24.5 µM)
Clc1ccc(-c2cc(-c3ccncc3)nc(N3CCOCC3)n2)cc1	10 (≈ 28.3 µM)
CSc1ccc(-c2cc(-c3ccncc3)nc(N3CCOCC3)n2)cc1	10 (≈ 27.4 µM)
Cc1ccc(-c2cc(-c3ccncc3)nc(N3CCOCC3)n2)cc1	10 (≈ 30.1 µM)
CCc1nc(N)nc(N)c1-c1ccc(Cl)cc1 [PYRIMETHAMINE]	10 (≈ 40.2 µM)

Further compounds by falling MIC, results first:

MIC [µg/mL]	Compound
2 (≈ 5.28 µM)	COc1cc(OC)cc(-c2cc(-c3ccncc3)nc(N3CCOCC3)n2)c1
2 (≈ 6.28 µM)	c1ccc(-c2cc(-c3ccncc3)nc(N3CCOCC3)n2)cc1
1 (≈ 2.64 µM)	COc1cccc(-c2cc(-c3ccncc3)nc(N3CCOCC3)n2)c1OC
1 (≈ 2.51 µM)	COc1ccc(-c2cc(-c3ccncc3)nc(N3CCOCC3)n2)c2ccccc12
1 (≈ 2.75 µM)	O=[N+]([O-])c1cccc(-c2cc(-c3ccncc3)nc(N3CCOCC3)n2)c1
1 (≈ 2.89 µM)	Cc1ccc(-c2cc(-c3ccncc3)nc(N3CCOCC3)n2)cc1C
1 (≈ 3.08 µM)	c1csc(-c2cc(-c3ccncc3)nc(N3CCOCC3)n2)c1
1 (≈ 2.64 µM)	COc1ccc(OC)c(-c2cc(-c3ccncc3)nc(N3CCOCC3)n2)c1
0.5 (≈ 1.22 µM)	COc1cc(OC)c(-c2cc(-c3ccncc3)nc(N3CCOCC3)n2)cc1OC
